PLC-gamma1 inh: inhibitors of human phospholipase C gamma1. P19174. purified PLC-gamma1, fluorogenic substrate, fluorescence. inhibition, % at 12.2 µM. 0.84% of 370,000 active; in the data active = inhibition above about 9.5%
PLC-beta3 inh: PLC-beta3 (human) inhibition, primary screen. Q01970. Purified PLC-beta3, fluorogenic substrate, fluorescence. inhibition, % at 12.2 µM. 0.18% of 370,000 active. AID 720704; in the data active = inhibition above about 11%
VIM-2 inhibitor: inhibitors of Pseudomonas aeruginosa VIM-2 metallo-beta-lactamase. purified VIM-2, nitrocefin hydrolysis, epi-absorbance fluorescence. 0.89% of 290,000 active. AID 1527. inhibition, % at 5.6 µM;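 active = inhibition above the mean of all tested compounds plus 3 SD, cutoff set per screening run, cut at about 7.5% in these data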;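 note: red hydrolysis product quenches plate fluorescence so inhibitors raise well fluorescence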
IMP-1 inh: blocks Pseudomonas aeruginosa IMP-1 metallo-beta-lactamase; purified IMP-1, nitrocefin hydrolysis, epi-absorbance fluorescence; inhibition, % at 5.6 µM; 0.45% of 290,000 active; AID 1556;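 active = inhibition above the mean plus 3 SD of all compounds in the same screening run, cut at about 4.5% in these data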
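System: purified IMP-1; amount: IMP-1 0.2 nM before substrate addition; compound: single dose, 5.6 µM; times: 25 °C, 15 min preincubation, 25 min reaction; signal: Epi-absorbance via hydrolysed-nitrocefin quenching of white-plate fluorescence, 480/530 nm, EDTA stop; benchmarks: DMSO with and without IMP-1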
PvdQ acylase: P. aeruginosa PvdQ acylase inhibition; purified PvdQ acylase, fluorescence plate reader; 0.063% of 340,000 active; AID 488965; inhibition, % at 10 µM; in the data active = inhibition above about 30%, passing the limit was not always enough
Each line names hits and unclear results; the compound was inactive in the other large screens. Only some compounds are listed: those with a hit (about 2% of all), similar ones and a draw of the others.

CCC(=O)N/C(N)=N/c1nc(C)c2cc(C)c(C)cc2n1	VIM-2 inhibitor 10 (no result: PvdQ acylase)
COC(=O)C(N)Cc1ccc(OC)c([N+](=O)[O-])c1 (centres undefined)	none
Nc1cccc2c1C(=O)N(C(=O)c1ccc(Cl)c(S(=O)(=O)N3CCCCCC3)c1)C2=O	IMP-1 inh 4.8
C[C@H]1CCCCO[C@@H](CN(C)S(=O)(=O)c2ccc(Cl)cc2)[C@@H](C)CN([C@@H](C)CO)C(=O)c2cc(NS(=O)(=O)c3ccccc3)ccc2O1	none (no result: VIM-2 inhibitor, IMP-1 inh, PvdQ acylase)
O=C1CN(C(=O)COC(=O)c2ccc(Br)o2)c2ccccc2N1	none (no result: VIM-2 inhibitor, IMP-1 inh)
COc1cccc2c1cc1c(=O)n(CC(=O)NCCCN3CCCCC3)nc(C)n12	VIM-2 inhibitor 9.2 (no result: PLC-gamma1 inh, PLC-beta3 inh)
CN1Cc2nnn(Cc3ccccc3)c2-c2ccccc2S1(=O)=O	none (no result: VIM-2 inhibitor, IMP-1 inh, PvdQ acylase)
COc1ccc(/C=N/NC(=O)C(N)=O)c(OC)c1OC	IMP-1 inh 8.4
CCOC(=O)c1c(CN(C)C)n(-c2ccc(C)cc2)c2cc(Br)c(O)cc12	VIM-2 inhibitor 8.4
CC(c1ccccc1)n1cc(C(=O)NCCCN2CCCC2)nn1 (centres undefined)	none (no result: VIM-2 inhibitor, IMP-1 inh, PvdQ acylase)
C[C@@H]1CCCCCCCCC(=O)OCCN1C(=O)OC(C)(C)C	none (no result: VIM-2 inhibitor, IMP-1 inh)
Oc1ccc(/C=N/Nc2nn3cnnc3c3ccccc23)cc1	VIM-2 inhibitor 8.8
CC[C@]12c3[nH]c4ccc(OC)cc4c3CCN1C(=O)C(CC(=O)NCc1cccc(C(F)(F)F)c1)C[C@@H]2C(=O)N1CCN(C(=O)c2ccco2)CC1 (some centres undefined)	PLC-gamma1 inh 11 (no result: VIM-2 inhibitor, IMP-1 inh)
COc1ccc(CC(=O)Oc2ccccc2[N+](=O)[O-])cc1	IMP-1 inh 13
Cc1ccc(S(=O)(=O)N2CCN(C(=O)COC(=O)COc3ccc(Cl)cc3)CC2)c(C)c1	PLC-gamma1 inh 13 (no result: VIM-2 inhibitor, IMP-1 inh)
CN(C)CCCNC(=O)c1c(N)[nH]c(C(=O)c2ccc(Br)cc2)c1-c1ccc(Br)cc1	none (no result: VIM-2 inhibitor, IMP-1 inh, PvdQ acylase)
Cc1cc(C)cc(S(=O)(=O)c2cnc3ccccc3n2)c1	none
CCOc1ccc(-c2nnc(-c3ccncc3)o2)cc1	none
C[C@H]1[C@@H](OC(=O)Nc2ccc(C(F)(F)F)cc2)CC[C@@]23CCCN2C(=O)CCC[C@@H]13	none (no result: VIM-2 inhibitor, IMP-1 inh, PvdQ acylase)
CC(C)(C)NC(=O)c1cc(Cl)ccc1[N+](=O)[O-]	PvdQ acylase 36
S=C(NCCCCN(Cc1ccc(Cl)cc1)c1ccc(Br)cn1)NCCCc1cnc[nH]1	PLC-gamma1 inh 10 (no result: VIM-2 inhibitor, IMP-1 inh, PvdQ acylase)
CCC(=O)N1N=C(c2ccc(Cl)cc2)CC1c1ccco1 (centres undefined)	VIM-2 inhibitor 9.5
Nn1c(SCC(=O)N2c3ccccc3Sc3ccc(Cl)cc32)nnc1-c1n[nH]c2c1CCC2	none (no result: VIM-2 inhibitor, IMP-1 inh, PvdQ acylase)
COc1cccc(CNCC(O)COc2ccc(C(=O)c3ccccc3)cc2)c1 (centres undefined)	none
CN1Cc2cc(C(=O)c3ccccc3O)cnc2NC1=O	none
C#CCn1c(S(=O)(=O)Cc2ccccc2Cl)nc(-c2ccccc2)c1-c1ccccc1	none
COCCCn1c(C(=O)Nc2ccc3c(c2)OCO3)cc2c(=O)n3ccccc3nc21	none
CC(C)(C)S(=O)N1C[C@@H]2CC(=O)C=C2[C@H]1CCO (some centres undefined)	none (no result: VIM-2 inhibitor, IMP-1 inh, PvdQ acylase)
COc1ccc(-c2onc3ccc(Br)cc23)cc1	PvdQ acylase 34
O=C(O)Cn1nc2c3c(cccc3c1=O)-c1ccccc1-2	VIM-2 inhibitor 7.8
O=C(NCc1cccnc1)C1c2ccccc2C(=O)N1Cc1ccco1 (centres undefined)	IMP-1 inh 4.6 (no result: PLC-gamma1 inh, PLC-beta3 inh)
Cn1c(N)c(C(=O)COC(=O)c2ccccn2)c(=O)n(C)c1=O	none
COC(=O)[C@]12C[C@H](CC(=O)N3CCOCC3)C(=O)N(CCC3=CCCCC3)C1=C[C@H](C1CCCC1)O[C@@H]2C	none (no result: VIM-2 inhibitor, IMP-1 inh, PvdQ acylase)
O=C1CN(C(=O)C2CCCCC2)C=CN1CCc1ccccc1Br	none (no result: VIM-2 inhibitor, IMP-1 inh, PvdQ acylase)
COC(=O)C1=C(C)N(Cc2cccc(C(F)(F)F)c2)C(=NCc2cc(OC)c(OC)c(OC)c2)NC1c1cccc(C(F)(F)F)c1 (centres undefined)	none (no result: VIM-2 inhibitor, IMP-1 inh, PvdQ acylase)
COc1ccc(-c2csc(NC(=O)Cc3cccc4ccccc34)c2C(=O)O)cc1	IMP-1 inh 7.7
O=C(C(=O)N1CCC(CNC(=O)c2cccs2)CC1)c1cc2ccccc2o1	none (no result: VIM-2 inhibitor, IMP-1 inh, PvdQ acylase)
Cc1cc2n(c(=O)c1C#N)CCCN2c1cccc(Cl)c1	VIM-2 inhibitor 10
O=C(CCc1nnc(CCc2c[nH]c3ccccc23)o1)NC1CCC1	none
C=CCN1[C@H](C)COc2cccc(N3CCCC3)c2S1(=O)=O	none (no result: VIM-2 inhibitor, IMP-1 inh, PvdQ acylase)
C=CCNC(=O)N1CCCC(C(=O)c2cccc(Cl)c2)C1 (centres undefined)	none
CC1=CC(C)C(C(=O)O)C(C(=O)N2CCN(C)CC2)C1 (centres undefined)	VIM-2 inhibitor 9.3
CN(C)CCCN1C(=O)c2oc3ccc(Cl)cc3c(=O)c2C1c1cccnc1 (centres undefined)	IMP-1 inh 6.4
Cc1cccc2c(=O)cc(C)n(Cc3ccccc3)c12	PvdQ acylase 35
COC(=O)[C@]12C[C@H](CC(=O)N3CCCC3)C(=O)N(Cc3ccc(Cl)cc3Cl)C1=C[C@H](COCc1ccccc1)O[C@@H]2C	none (no result: VIM-2 inhibitor, IMP-1 inh, PvdQ acylase)
COc1ccc(/C(C#N)=C/c2cccnc2)cc1	PvdQ acylase 74
Oc1ccc(-c2n[nH]c(=S)n2Cc2ccccc2)cc1	VIM-2 inhibitor 11
O=C(CN(c1cccc(C(F)(F)F)c1)S(=O)(=O)c1ccc(Cl)c([N+](=O)[O-])c1)NCc1ccc(F)cc1	PLC-beta3 inh 11
CCSc1ccc(-c2cccc([N+](=O)[O-])c2)nn1	PvdQ acylase 48
CC1CCc2c(nc3sc4c(c3c2N)CCCC4)C1 (centres undefined)	VIM-2 inhibitor 8.1
Cc1cc(N2CCNC[C@@H]2C)ccc1N1CCN(Cc2ccccc2)[C@H](C)C1	none (no result: VIM-2 inhibitor, IMP-1 inh, PvdQ acylase)
CCC(=O)Nc1ccc(Cl)cc1C(=O)c1ccc[nH]1	none (no result: VIM-2 inhibitor, IMP-1 inh, PvdQ acylase)
O=C(N=C1N(CC2CC2)CC2(C=C3CCCCC3n3c(=O)n(-c4ccccc4)c(=O)n32)N1C(=O)OCc1ccccc1)c1ccccc1 (centres undefined)	none (no result: VIM-2 inhibitor, IMP-1 inh, PvdQ acylase)
CC(C)(C)CC(=O)Nc1cccc2c1CCCC2	IMP-1 inh 6.9
CCCCNC(=O)NS(=O)(=O)c1ccc(NC(=O)CSc2nnc(-c3cccs3)n2-c2ccc(OC)cc2)cc1	none (no result: VIM-2 inhibitor, IMP-1 inh, PvdQ acylase)
CCN1CCN(C(=O)c2cc3c(=O)n4ccccc4nc3s2)CC1	VIM-2 inhibitor 12
O=[N+]([O-])c1ccc(C2=NN(c3ccccc3)C(c3ccco3)C2)cc1 (centres undefined)	IMP-1 inh 6.6
CCOc1c(Cl)cc(CNCC(C)C)cc1OC	none
COC(=O)c1cc(OC)c(OC)cc1N=CC1=C(O)CC(C)(C)CC1=O	IMP-1 inh 5.1
CCN1CCN(c2c(/C=C3\SC(=S)N(Cc4ccco4)C3=O)c(C)c(C#N)c(=O)n2C)CC1	IMP-1 inh 6.4
COc1ccc(C(=O)OCCN(C)C2CN(Cc3cn(Cc4cccc(F)c4)nn3)S(=O)(=O)C2)cc1OC (centres undefined)	none (no result: VIM-2 inhibitor, IMP-1 inh, PvdQ acylase)
CC(=O)N1CCN(c2ccc(S(=O)(=O)N3CCOCC3)cc2[N+](=O)[O-])CC1	PLC-gamma1 inh 10.0 (no result: VIM-2 inhibitor, IMP-1 inh)
Cn1c(C(=O)NCCN2CCN(c3ccccc3F)CC2)cc2c(=O)n(C)c3ccccc3c21	VIM-2 inhibitor 8.8
NCCCn1c(C(=O)c2cc(Cl)c(N)c(Cl)c2)c2ccccc2[n+]1[O-]	none (no result: VIM-2 inhibitor, IMP-1 inh)
O=C(Nc1cccnc1)c1cc(-c2cc(Cl)ccc2O)n[nH]1	none
